Experimental data: ChEMBL document CHEMBL4364260, “Discovery of Ziresovir as a Potent, Selective, and Orally Bioavailable Respiratory Syncytial Virus Fusion Protein Inhibitor” (J Med Chem, 2019)
Active and inactive are the calls of the source. No cut-off for these calls is given here.

Key:
[1] = Half-life in CD-1 mouse at 5 mg/kg, iv; format: ADME, organism-based; settings: in vivo
Summary of the method: (§1)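 Single-dose PK in CD-1 mice: 5 mg/kg iv, 50 mg/kg po. Dosed as a solution in 5% DMSO, 40% PEG400, 55% of 0.9% NaCl. Plasma CL, Vss, iv T1/2, AUC and F were derived.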

[2] = Oral bioavailability in CD-1 mouse at 50 mg/kg; format: ADME, organism-based; settings: in vivo; summary of the method: as §1
[3] = Half-life in CD-1 mouse plasma at 10 mg/kg/day, po administered via gavage and measured up to 24 hrs by LC/MS/MS analysis; format: ADME, organism-based
[4] = Antiviral activity against Human respiratory syncytial virus B 821 clinical isolates infected in human Hep2 cells assessed as reduction in virus induced cytopathic effect in presence of 10% FBS after 5 days by CCK-8 assay; format: functional, cell-based; settings: human respiratory syncytial virus, 821, HEp-2, 120 h
Summary of the method: (§2)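 HEp-2 cells seeded at 6000/well and infected the next day at MOI 0.02, a dose that gives about 90% CPE by day 5. Serial compound dilutions were present throughout, in standard medium with 10% FBS. Viability was read by CCK-8 at day 5, and EC50 is the concentration that cuts CPE by 50%.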

[5] = Clearance in CD-1 mouse at 5 mg/kg, iv or 50 mg/kg, po; format: ADME, organism-based; settings: in vivo; summary of the method: as §1
Human orthopneumovirus = assay: Antiviral activity against Human respiratory syncytial virus B18537 infected in human Hep2 cells assessed as reduction in virus induced cytopathic effect in presence of 10% FBS after 5 days by CCK-8 assay; format: functional, organism-based; settings: subgroup B / strain 18537, HEp-2, 120 h; summary of the method: as §2
[6] = Clearance in Sprague-Dawley rat at 2 mg/kg, iv or 10 mg/kg, po; format: ADME, organism-based; settings: in vivo
Summary of the method: (§3)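 Rat single-dose PK: 2 mg/kg iv and 10 mg/kg po. Compound was given as a solution in 5% DMSO/40% PEG400/55% of 0.9% saline. Plasma CL, Vss, iv half-life, AUC and oral bioavailability were reported.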

[7] = Volume of distribution at steady state in cynomolgus monkey at 2 mg/kg, iv or 10 mg/kg, po; format: ADME, organism-based, Macaca fascicularis; settings: in vivo, read-out: Vdss
Summary of the method: (§4)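 Cynomolgus monkeys got single doses of 2 mg/kg iv and 10 mg/kg po as a solution in 12.5% captisol in water. Plasma CL, Vss, iv T1/2, AUC and oral F were derived.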

[8] = Plasma clearance in Wistar-Han rat at 2 mg/kg, iv or 10 mg/kg, po administered as single dose via gavage and measured up to 24 hrs by LC/MS/MS analysis; format: ADME, organism-based
Summary of the method: (§5)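 Male Wistar-Han rats, single dose, 2 mg/kg iv and 10 mg/kg po, run by standard procedures.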

Influenza A virus = assay: Antiviral activity against Influenza A virus H1N1 infected in human Hep2 cells assessed as reduction in virus induced cytopathic effect after 5 days by CCK-8 assay; format: functional; settings: H1N1, HEp-2, 120 h
[9] = Tmax in CD-1 mouse lung at 10 mg/kg/day, po administered via gavage and measured up to 24 hrs by LC/MS/MS analysis; format: ADME, organism-based
[10] = Volume of distribution at steady state in Sprague-Dawley rat at 2 mg/kg, iv or 10 mg/kg, po; format: ADME, organism-based; settings: in vivo, read-out: Vdss; summary of the method: as §3
[11] = molecular target: Fusion glycoprotein F0 (human respiratory syncytial virus) (UniProt Q89535); assay: Inhibition of Human respiratory syncytial virus Fusion protein assessed as reduction in protein-induced syncytia formation at 0.1 uM after 3 days by microscopic method relative to control
Summary of the method: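 Serially diluted compound was added to cells expressing RSV-F. Cell-cell fusion (syncytia) was scored by microscopy three days after compound addition.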

[12] = Half-life in Wistar-Han rat at 2 mg/kg, iv administered as single dose and measured up to 24 hrs by LC/MS/MS analysis; format: ADME, organism-based; settings: in vivo; summary of the method: as §5
Human respirovirus 3 = assay: Antiviral activity against Human parainfluenza virus 3 infected in human Hep2 cells assessed as reduction in virus induced cytopathic effect after 5 days by CCK-8 assay; format: functional, organism-based
[13] = AUC (0 to 24 hrs) in Wistar-Han rat at 10 mg/kg, po administered as single dose via gavage and measured up to 24 hrs by LC/MS/MS analysis; format: ADME, organism-based; design: dose 10 mg/kg, time < 24 hr, route oral; settings: in vivo
Summary of the method: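 Single-dose PK in male Wistar-Han rats at 2 mg/kg iv or 10 mg/kg po, as a solution in 5% DMSO, 40% PEG400 and 55% 0.9% sodium chloride.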

[14] = Antiviral activity against Human respiratory syncytial virus A strain Long infected in BALB/c mouse assessed as log reduction in virus titer in lung at 12.5 mg/kg, po BID administered up to 8 hrs for 4 days relative to control; format: functional
Summary of the method: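 Six-week-old female BALB/c mice, housed specific-pathogen-free, were anesthetized intraperitoneally with ketamine/xylazine and given RSV Long strain intranasally (5×10^5 PFU in 100 µL). Oral dosing was twice daily (0 h and 8 h) for 4 days, 12 mice per group. Mice were then euthanized with CO₂ and lungs harvested for viral titer, compared with vehicle.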

[15] = test system: Fusion glycoprotein F0 (Human respiratory syncytial virus A (strain A2)), P03420 [D489A]; assay: Inhibition of Human respiratory syncytial virus Fusion protein D489A mutant expressed in Hep2 cells as reduction in virus induced cytopathic effect by CCK-8 assay; format: cell-based
Summary of the method: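 HEp-2 cells were seeded at 6000/well and infected with plaque-purified RSV carrying the F-protein mutation (D486N or D489A) at MOI 0.04, with serially diluted compound. Viability was read by CCK-8 absorbance at 450 nm/650 nm, and EC50/EC90 were derived from protection against virus-induced cytopathic effect.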

Enterovirus = assay: Antiviral activity against Rhinovirus infected in human Hep2 cells assessed as reduction in virus induced cytopathic effect after 5 days by CCK-8 assay; format: functional, organism-based
[16] = Half-life in cynomolgus monkey at 2 mg/kg, iv; format: ADME, organism-based, Macaca fascicularis; settings: in vivo; summary of the method: as §4
[17] = AUC (0 to 24 hrs) in Sprague-Dawley rat at 10 mg/kg, po; format: ADME, organism-based; design: dose 10 mg/kg, time < 24 hr, route oral; settings: in vivo
[18] = Cmax in CD-1 mouse plasma at 10 mg/kg/day, po administered via gavage and measured up to 24 hrs by LC/MS/MS analysis; format: ADME, organism-based; design: dose 10 mg/kg/day, route oral
[19] = Cytotoxicity against human Hep2 cells assessed as reduction in cell viability after 5 days by CCK-8 assay; format: cell-based; settings: HEp-2 cells
Summary of the method: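 Uninfected HEp-2 cells (6000/well) were incubated 5 days with serially diluted compound. Viability was read by CCK-8, and CC50 is the concentration toxic to 50% of cells.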

[20] = Ratio of AUC (0 to 24 hrs) in lung to plasma of CD-1 mouse at 10 mg/kg, po administered via gavage by LC-MS/MS analysis; format: ADME, organism-based; settings: read-out: Ratio AUC
[21] = Oral bioavailability in cynomolgus monkey at 10 mg/kg; format: ADME, organism-based, Macaca fascicularis; settings: in vivo; summary of the method: as §4
[22] = Volume of distribution at steady state in CD-1 mouse at 5 mg/kg, iv or 50 mg/kg, po; format: ADME, organism-based; settings: in vivo, read-out: Vdss; summary of the method: as §1

Cc1ccc2nc(N3CCS(=O)(=O)c4ccccc4C3)nc(NCC3(N)COC3)c2c1 [ZIRESOVIR]
half-life [1]: 0.4 h | bioavailability [2]: 66% | half-life [3]: 1.02 h | EC50 [4]: 3 nM | EC90 [4]: 8 nM | clearance [5]: 277 mL/min/kg | EC50 (Human orthopneumovirus): 2 nM | EC90 (Human orthopneumovirus): 3 nM | clearance [6]: 58 mL/min/kg | Vd [7]: 1.9 L/kg | clearance [8]: 58 mL/min/kg | EC90 (Influenza A virus): > 100000 nM | Tmax [9]: 1 h | Vd [10]: 3.9 L/kg | inhibition [11]: 100% | half-life [12]: 1.2 h | Activity (Human respirovirus 3): inactive | AUC(0-t) at 24 h [13]: 906 ng·h/mL | FC [14]: >1 | EC90 [15]: 10000 nM | Activity (Enterovirus): inactive | half-life [16]: 1 h | AUC(0-t) at 24 h [17]: 906 ng·h/mL | Cmax [18]: 5090 ng/mL | CC50 at 120 h [19]: > 100000 nM | Kp [20]: 8.6 | bioavailability [21]: 22% | Vd [22]: 6.3 L/kg
